Assays:
[1] = Human bioavailability study: 24 h urinary excretion; assay type: in vivo; conditions: humans; for 24 h urinary excretion, Snack: after 75 g baked snack; for 24 h urinary excretion, Snack / 24 h urinary excretion, Vegetable meal: per mg intake of corresponding compound; for 24 h urinary excretion, Vegetable meal: after 461 g vegetable meal
How it was run: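 Adult volunteers fasted overnight (≥10 h), then gave a fasted blood sample and spot urine. Each study meal was eaten within a targeted 15 min under nurse supervision. Urine was collected over 24 h postprandially, extracted liquid-liquid and analysed by LCMS for aglycones plus glucuronide, glucoside and sulfate conjugates. Results were expressed per mg intake, and the two meals were compared by paired t-test.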

[2] = Determination of phytochemicals in food products; conditions: for change during the baking process (dough to final product): snack ratio broccoli:onion:carrot:parsley = 2.1:5.5:11.4:1
Caco-2/TC7 monolayer = assay: Transport; assay type: in vitro ADME; conditions: p < 0.05
How it was run: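 Snack or vegetable-mix samples went through a simplified simulated gastric/small-intestinal digestion including amylase, run to completion and centrifuged to clear supernatant. Supernatant mixed 1:1 with DMEM was applied to Caco-2/TC7 monolayers; DMEM with 40 µM quercetin or apigenin served as the buffer control. Papp = (dQ/dt)/(Co·A), from total basolateral metabolites plus aglycone; mean ± SD, n = 3.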

[3] = ref Rothwell, Day, & Morgan, 2005; cited from earlier work
Caco-2/TC7 cells = assay: Uptake of quercetin and apigenin by Caco-2/TC7 cells from digestates; assay type: in vitro ADME; conditions: all digestates and DMEM-only control; p < 0.05
How it was run: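 Clear supernatants from simplified simulated stomach/small-intestine digestion (with amylase) were diluted 1:1 in DMEM and applied to Caco-2/TC7 cells; DMEM with 40 µM quercetin or apigenin served as control. Uptake was summed from metabolites in medium, metabolites in cells and aglycone in cells, and the rate was this total divided by time. Mean ± SD, n = 3.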

[4] = In vitro gastric-duodenal digestion; assay type: in vitro ADME; conditions: both snack and vegetable meals

24 h urinary excretion, Difference (absolute) vegetable meal vs snack [1] [nmol per mg intake] | 24 h urinary excretion, Snack [1] [nmol/mg intake] | 24 h urinary excretion, Vegetable meal [1] [nmol/mg intake] | urinary levels in 24 h urine, snack versus vegetable meal (paired t-test) [1] | SMILES | other results
0.23 | 4.17 ± 3.3 | 4.40 ± 2.5 |  | O=C(O)[C@H]1O[C@@H](Oc2c(-c3ccc(O)c(O)c3)oc3cc(O)cc(O)c3c2=O)[C@H](O)[C@@H](O)[C@@H]1O [Quercetin-3-GlcA, quercetin-3-glucuronide] | 
236.4 | 272.17 ± 280.8 | 508.54 ± 450.9 | approached significance | CC(=O)N[C@@H](CSC(=S)NCCCC[S+](C)[O-])C(=O)O (stereo partly drawn) [Sulforaphane-NAC, sulforaphane-N-acetyl-cysteine] | 
0.05 | 0.15 ± 0.4 | 0.21 ± 0.3 |  | O=c1cc(-c2ccc(O)cc2)oc2cc(O[C@@H]3O[C@H](CO)[C@@H](O)[C@H](O)[C@H]3O)cc(O)c12 [A-7-Glc, apigenin-7-O-glucoside] | 
0.99 | 6.32 ± 8.1 | 5.33 ± 6.6 |  | O=C(O)[C@H]1O[C@@H](Oc2cc(O)c3c(=O)cc(-c4ccc(O)cc4)oc3c2)[C@H](O)[C@@H](O)[C@@H]1O [A-7-GlcA] | 
0.03 | 0.04 ± 0.1 | 0.07 ± 0.1 |  | O=c1c(O[C@@H]2O[C@H](CO)[C@@H](O)[C@H](O)[C@H]2O)c(-c2ccc(O)c(O)c2)oc2cc(O)cc(O)c12 [Quercetin-3-Glc, quercetin-3-O-glucoside] | 
0.79 | 2.58 ± 1.9 | 3.36 ± 1.8 |  | O=c1c(OS(=O)(=O)O)c(-c2ccc(O)c(O)c2)oc2cc(O)cc(O)c12 [Quercetin-3-sulfate] | 
0.19 | 3.37 ± 6.6 | 3.55 ± 4.6 | not significantly different | O=c1cc(-c2ccc(O)cc2)oc2cc(O)cc(O)c12 [apigenin] | change during the baking process (dough to final product) [2]: +6%; Papp compared to quercetin (Caco-2/TC7 monolayer): higher; lipophilicity compared to quercetin [3]: higher lipophilicity; rate of uptake compared to quercetin (Caco-2/TC7 cells): significantly higher
1.07 | 1.60 ± 2.0 | 2.67 ± 2.7 | significantly differed | COc1cc(-c2oc3cc(O)cc(O)c3c(=O)c2O[C@@H]2O[C@H](C(=O)O)[C@@H](O)[C@H](O)[C@H]2O)ccc1O [IR-3-GlcA, isorhamnetin-3-glucuronide] | 
0.38 | 0.34 ± 0.7 | 0.72 ± 1.3 | not significantly different | O=c1c(O)c(-c2ccc(O)c(O)c2)oc2cc(O)cc(O)c12 [quercetin] | change during the baking process (dough to final product) [2]: +12%
 |  |  | not significantly different | C[S+]([O-])CCCC/C(=N\OS(=O)(=O)O)S[C@@H]1O[C@H](CO)[C@@H](O)[C@H](O)[C@H]1O (stereo partly drawn) [glucoraphanin] | change during the baking process (dough to final product) [2]: −14%
 |  |  |  | CC1=C[C@H](O)CC(C)(C)[C@H]1/C=C/C(C)=C/C=C/C(C)=C/C=C/C=C(C)/C=C/C=C(C)/C=C/C1=C(C)C[C@@H](O)CC1(C)C [lutein] | present in the liquid phase after in vitro digestion [4]: around 0.4 mg
 |  |  |  | CC1=C(/C=C/C(C)=C/C=C/C(C)=C/C=C/C=C(C)/C=C/C=C(C)/C=C/C2=C(C)CCCC2(C)C)C(C)(C)CCC1 [β-carotene] | yield in the final product ([2]; dough with only carrots, after baking): 31.8 % (w/w); threshold value above which lost during the baking process ([2]; final snack product): 10–13 mg per 100 g dry matter; present in the liquid phase after in vitro digestion [4]: no detectable

SMILES | 24 h urinary excretion, Difference (absolute) vegetable meal vs snack [1] [nmol per mg intake] | 24 h urinary excretion, Snack [1] [nmol/mg intake] | 24 h urinary excretion, Vegetable meal [1] [nmol/mg intake] | urinary levels in 24 h urine, snack versus vegetable meal (paired t-test) [1] | other results
C[S+]([O-])CCCCN=C=S (stereo not drawn) [Sulforaphane] | 7.47 | 36.25 ± 27.9 | 43.72 ± 44.2 |  | 

From article PMC6189524 (Journal of Functional Foods, 2018)
